Reference: ChEMBL document CHEMBL1153533, “Phosphoramidate prodrugs of 2'-C-methylcytidine for therapy of hepatitis C virus infection” (J Med Chem, 2009)

Tests used:
[1] = Cytotoxicity against human HBI10A cells
[2] = Selectivity index, ratio of CC50 for human HBI10A cells to EC50 for HCV infected in human HBI10A cells
How it was run: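 Subgenomic HCV replicon assay gives EC₅₀ (n = 2-9 independent determinations). CC₅₀ is the concentration cutting cell viability by 50%. SI = CC₅₀/EC₅₀.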

Hepatitis C virus [3] = test: Antiviral activity against HCV infected in human HBI10A cells by subgenomic viral replicon assay; type: functional, organism-based, Hepacivirus hominis
Hepatitis C virus [4] = test: Antiviral activity against HCV assessed as logarithmic reduction in plasma viral RNA at 1500 mg, QD after 14 days; type: functional, Hepacivirus hominis
Hepatitis C virus [5] = test: Antiviral activity against HCV assessed as logarithmic reduction in plasma viral RNA at 800 mg, po BID after 14 days; type: functional, Hepacivirus hominis
Hepatocyte = test: Stability in cryopreserved primary human hepatocytes assessed as increase in intracellular nucleoside triphosphate formation by LC-MS/MS analysis; type: ADME, cell-based
[6] = Stability in human HBI10A cells assessed as intracellular nucleoside triphosphate AUC (0 to 24 hrs) at 100 uM by LC-MS/MS analysis
Hamster = test: AUC (0 to 48 hrs) in hamster at 1 mg/kg, sc; type: ADME, organism-based, Plasma; parameters: time < 48 hr, dose 1 mg/kg, route subcutaneous; settings: cricetinae, in vivo
[7] = Drug level in rabbit liver assessed as nucleoside triphosphate level at 1 mg/kg, sc after 24 hrs; type: ADME, organism-based, Oryctolagus cuniculus; parameters: dose 1 mg/kg, route subcutaneous; settings: in vivo, read-out: Drug uptake
Liver [8] = test: Drug concentration in rat liver assessed as nucleoside triphosphate level at […], sc after 6 hrs; type: ADME, organism-based; settings: in vivo, read-out: Drug uptake
[9] = Drug concentration in hamster liver assessed as nucleoside triphosphate level at 1.5 umol/kg, sc after 6 hrs; settings: cricetinae, in vivo
[10] = Drug level in hamster liver assessed as nucleoside triphosphate level at 1 mg/kg, sc after 24 hrs; type: ADME, organism-based; parameters: dose 1 mg/kg, route subcutaneous; settings: cricetinae, in vivo, read-out: Drug uptake
Liver [11] = test: Drug level in rat liver assessed as nucleoside triphosphate level at 1 mg/kg, sc after 24 hrs; type: ADME, organism-based; parameters: dose 1 mg/kg, route subcutaneous; settings: in vivo, read-out: Drug uptake
Hepatitis C virus [12] = test: Antiviral activity against HCV assessed as logarithmic reduction in plasma viral RNA at 1500 mg, po BID after 14 days; type: functional, Hepacivirus hominis
Hepatitis C virus [13] = test: Antiviral activity against HCV infected in human HBI10A cells at 20 uM by subgenomic viral replicon assay; type: functional, Hepacivirus hominis
Hepacivirus hominis = test: Inhibition of HCV NS5B polymerase by cell-based assay

SMILES | CC50 [1] [µM] | Ratio CC50/EC50 [2] | EC50 (Hepatitis C virus [3]; Hepatitis C virus, HBI10A) [µM] | further results
CCOC(=O)[C@H](CC(C)C)NP(=O)(OC[C@H]1O[C@@H](n2ccc(N)nc2=O)[C@](C)(O)[C@@H]1O)Oc1ccc(Cl)cc1 (mixture of isomers) | > 50 | >7 | 7 | –
CCOC(=O)[C@H](C)NP(=O)(OC[C@H]1O[C@@H](n2ccc(N)nc2=O)[C@](C)(O)[C@@H]1O)Oc1ccc(Cl)cc1 (mixture of isomers) | – | – | – | EC50 (Hepatitis C virus [3]; hbi10a): 1.8 µM
CCCCOC(=O)[C@H](C)NP(=O)(OC[C@H]1O[C@@H](n2ccc(N)nc2=O)[C@](C)(O)[C@@H]1O)Oc1ccc(Cl)c2ccccc12 (mixture of isomers) | > 20 | 125 | 0.16 | –
CCOC(=O)[C@H](C)NP(=O)(OC[C@H]1O[C@@H](n2ccc(N)nc2=O)[C@](C)(O)[C@@H]1O)Oc1ccc2c(ccn2C(=O)OC(C)(C)C)c1 (stereo partly specified) | > 20 | 40 | 0.5 | –
CCOC(=O)[C@H](C)NP(=O)(OC[C@H]1O[C@@H](n2ccc(N)nc2=O)[C@](C)(O)[C@@H]1O)Oc1ccc(Cl)cc1 (single isomer, unassigned) | – | – | – | EC50 (Hepatitis C virus [3]; hbi10a): 7.9 µM
COC(=O)[C@H](Cc1ccccc1)NP(=O)(OC[C@H]1O[C@@H](n2ccc(N)nc2=O)[C@](C)(O)[C@@H]1O)Oc1ccc(Cl)cc1 (mixture of isomers) | > 20 | – | > 20 | –
CCCCOC(=O)[C@H](C)NP(=O)(OC[C@H]1O[C@@H](n2ccc(N)nc2=O)[C@](C)(O)[C@@H]1O)Oc1ccccc1Cl (stereo partly specified) | > 20 | >23 | 0.87 | –
CCOC(=O)[C@H](C)NP(=O)(OC[C@H]1O[C@@H](n2ccc(N)nc2=O)[C@](C)(O)[C@@H]1O)Oc1ccc(C[C@H](N)C(=O)OC)cc1 (stereo partly specified) | > 20 | – | > 20 | –
CCOC(=O)[C@H](C)NP(=O)(OC[C@H]1O[C@@H](n2ccc(N)nc2=O)[C@](C)(O)[C@@H]1O)Oc1ccc(Cl)cc1 (stereo partly specified) | > 20 | – | – | EC50 (Hepatitis C virus [3]; hbi10a): 1 µM
CCOC(=O)[C@H](C)NP(=O)(OCc1ccccc1)OC[C@H]1O[C@@H](n2ccc(N)nc2=O)[C@](C)(O)[C@@H]1O (stereo partly specified) | > 20 | – | > 20 | –
CC(C)C(=O)OC[C@@]1(N=[N+]=[N-])O[C@@H](n2ccc(N)nc2=O)[C@H](OC(=O)C(C)C)[C@@H]1OC(=O)C(C)C [BALAPIRAVIR] | – | – | – | Activity (Hepatitis C virus [4]): 1.2
CCOC(=O)[C@@H](NP(=O)(OC[C@H]1O[C@@H](n2ccc(N)nc2=O)[C@](C)(O)[C@@H]1O)Oc1ccc(Cl)cc1)c1ccccc1 (mixture of isomers) | > 20 | >2.5 | 7.4 | –
CCCC[C@H](NP(=O)(OC[C@H]1O[C@@H](n2ccc(N)nc2=O)[C@](C)(O)[C@@H]1O)Oc1ccc(Cl)cc1)C(=O)OCC (mixture of isomers) | > 20 | >13 | 1.5 | –
CC(C)[C@H](N)C(=O)O[C@@H]1[C@@H](CO)O[C@@H](n2ccc(N)nc2=O)[C@]1(C)O [VALOPICITABINE] | > 100 | >13 | 7.6 | Activity (Hepatitis C virus [5]): 1.2; Activity (Hepatocyte): Dose-dependent effect; AUC [6]: 70 µM·h
CCOC(=O)[C@H](C)NP(=O)(OC[C@H]1O[C@@H](n2ccc(N)nc2=O)[C@](C)(O)[C@@H]1O)Oc1ccccc1C(=O)OC (mixture of isomers) | > 50 | >5 | 11 | –
CCOC(=O)[C@H](C)NP(=O)(OC[C@H]1O[C@@H](n2ccc(N)nc2=O)[C@](C)(O)[C@@H]1O)Oc1cccc2ccccc12 (stereo partly specified) | 15 | 75 | 0.2 | –

SMILES | CC50 [1] [µM] | Ratio CC50/EC50 [2] | EC50 (Hepatitis C virus [3]; Hepatitis C virus, HBI10A) [µM] | further results
COC(=O)[C@H](C)NP(=O)(OC[C@H]1O[C@@H](n2ccc(N)nc2=O)[C@](C)(O)[C@@H]1O)Oc1ccc(C(F)(F)F)cc1 (stereo partly specified) | > 50 | >5 | 9.6 | –
COC(=O)CCNP(=O)(OC[C@H]1O[C@@H](n2ccc(N)nc2=O)[C@](C)(O)[C@@H]1O)Oc1ccc(Cl)cc1 (mixture of isomers) | > 20 | – | > 20 | –
CCCC(CCC)COC(=O)[C@H](C)NP(=O)(O)OC[C@H]1O[C@@H](n2ccc(N)nc2=O)[C@](C)(O)[C@@H]1O | > 100 | – | 8.2 | AUC (Hamster): 700 µM·h; concentration [7]: 4.1 µM; concentration (Liver [8]): 5 µM; Drug uptake [9]: 39 µM; concentration [10]: 6 µM; concentration (Liver [11]): 2.9 µM
COC(=O)[C@H](C)NP(=O)(OC[C@H]1O[C@@H](n2ccc(N)nc2=O)[C@](C)(O)[C@@H]1O)Oc1ccc(OC)cc1 (mixture of isomers) | > 50 | >13 | 3.7 | –
COC(=O)CNP(=O)(OC[C@H]1O[C@@H](n2ccc(N)nc2=O)[C@](C)(O)[C@@H]1O)Oc1ccc(Cl)cc1 (mixture of isomers) | > 20 | >25 | 0.8 | –
CCOC(=O)[C@H](C)NP(=O)(OC[C@H]1O[C@@H](n2ccc(N)nc2=O)[C@](C)(O)[C@@H]1O)Oc1cc(C)c(Cl)cc1C(C)C (stereo partly specified) | 9 | 47 | 0.19 | –
CCCC(CCC)C(=O)OCCNP(=O)(O)OC[C@H]1O[C@@H](n2ccc(N)nc2=O)[C@](C)(O)[C@@H]1O | – | – | – | concentration (Liver [8]): 36 µM; Drug uptake [9]: 13 µM
CCOC(=O)[C@H](Cc1c[nH]c2ccccc12)NP(=O)(OC[C@H]1O[C@@H](n2ccc(N)nc2=O)[C@](C)(O)[C@@H]1O)Oc1ccc(Cl)cc1 (single isomer, unassigned) | > 50 | >3 | 17 | –
CCCOC(=O)[C@H](C)NP(=O)(OC[C@H]1O[C@@H](n2ccc(N)nc2=O)[C@](C)(O)[C@@H]1O)Oc1ccccc1 (stereo partly specified) | > 20 | – | 0.97 | –
CC(C)C(=O)OC[C@H]1O[C@@H](n2ccc(N)nc2=O)[C@](C)(F)[C@@H]1OC(=O)C(C)C [MERICITABINE] | – | – | – | Activity (Hepatitis C virus [12]): 2.7
CCCCOC(=O)[C@H](C)NP(=O)(OC[C@H]1O[C@@H](n2ccc(N)nc2=O)[C@](C)(O)[C@@H]1O)Oc1cccc2ccccc12 (stereo partly specified) | 9 | – | 0.09 | –
CCOC(=O)[C@H](C)NP(=O)(OC[C@H]1O[C@@H](n2ccc(N)nc2=O)[C@](C)(O)[C@@H]1O)OCC(Cl)(Cl)Cl (stereo partly specified) | > 50 | >5 | 10 | inhibition at 20 µM (Hepatitis C virus [13]): 52%
COC(=O)[C@@H](C)NP(=O)(OC[C@H]1O[C@@H](n2ccc(N)nc2=O)[C@](C)(O)[C@@H]1O)Oc1ccc(Cl)cc1 (mixture of isomers) | > 20 | >2.5 | 7.7 | –
COCCCOC(=O)[C@H](C)NP(=O)(OC[C@H]1O[C@@H](n2ccc(N)nc2=O)[C@](C)(O)[C@@H]1O)Oc1ccccc1 (stereo partly specified) | > 20 | – | 1.9 | –
C[C@@]1(O)[C@H](O)[C@@H](CO)O[C@H]1n1ccc(N)nc1=O | – | – | – | Activity (Hepacivirus hominis): 2 µM
CCOC(=O)[C@H](C)NP(=O)(OC[C@H]1O[C@@H](n2ccc(N)nc2=O)[C@](C)(O)[C@@H]1O)Oc1ccccc1C (stereo partly specified) | 9 | 50 | 0.18 | –
